The nature of data set [1]: Half life in human hepatocytes at 2 uM by LC-MS/MS analysis. Format: ADME, cell-based, Hepatocyte. In a few lines:
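Hepatocytes (male CD-1 mouse, male SD rat, male beagle dog, male cynomolgus monkey, pooled human), final 1 μM compound and 1 million cells/mL, made by mixing 2 μM compound with 2 million cells/mL. Incubated at 37 °C in a CO2 incubator; sampled at 0, 15, 30, 60, 90 and 120 min. Quenched with methanol/ACN containing 0.1% formic acid. Parent remaining measured by LC-MS/MS.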

The target of the next data set is T1, Cytochrome P450 1A2 (Homo sapiens, UniProt P05177).
T1 sequence (P05177 whole entry): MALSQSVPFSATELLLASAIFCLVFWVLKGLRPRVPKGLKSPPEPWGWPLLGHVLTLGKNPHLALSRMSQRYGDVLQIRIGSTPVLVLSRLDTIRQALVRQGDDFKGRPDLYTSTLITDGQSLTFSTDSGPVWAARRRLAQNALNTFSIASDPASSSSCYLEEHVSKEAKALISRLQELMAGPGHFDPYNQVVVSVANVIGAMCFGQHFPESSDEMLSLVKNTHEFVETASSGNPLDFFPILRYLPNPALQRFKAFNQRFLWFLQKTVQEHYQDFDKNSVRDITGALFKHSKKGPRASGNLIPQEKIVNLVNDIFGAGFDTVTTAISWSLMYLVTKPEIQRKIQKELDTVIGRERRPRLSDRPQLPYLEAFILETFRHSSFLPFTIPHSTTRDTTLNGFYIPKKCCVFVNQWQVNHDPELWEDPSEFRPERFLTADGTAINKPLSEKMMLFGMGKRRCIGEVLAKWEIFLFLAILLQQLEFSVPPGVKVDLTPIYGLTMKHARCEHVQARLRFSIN
Description: Inhibition of CYP1A2 in human liver microsomes after 20 mins by LC-MS/MS analysis. Format: ADME. In a few lines: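 Human liver microsomes (0.2 mg/mL) in phosphate buffer, 20 min incubation with compound at 0.1-50 μM alongside isoform-specific substrates and a positive control. Substrate remaining monitored by LC-MS/MS at each concentration; IC50 derived.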
In general terms: Microsomes from liver hold many membrane-bound enzymes, among them those of drug oxidation.

A short description of data set [2]: Oral bioavailability in Balb/c mouse at 25 mg/kg by LC-MS/MS analysis. Type of data set: ADME, organism-based. The note with it: in vivo. In a few lines: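 Female BALB/c mice, 20-25 g, five per route. Dosed 25 mg/kg p.o. in 0.5% carboxymethyl cellulose or 2.5 mg/kg i.v. in 10% DMSO/saline. Blood sampled 5 min-72 h (p.o.) or 2 min-48 h (i.v.), quantified by LC/MS/MS with ESI+. Parameters by non-compartmental analysis; F = (AUCpo×dose_iv)/(AUCiv×dose_po)×100%.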

Data set [3] relates to Mycobacterium tuberculosis. Description: Antitubercular activity against Mycobacterium tuberculosis H37Rv infected in Balb/c mouse assessed as lung bacterial burden by measuring colony forming unit at 100 mg/kg/day, po administered via gavage 5 times per week for 3 weeks starting from 10 days post-infection and measured 24 hrs post last dose (reference value: 7.102 +/- 0.152 log10CFU). Type of data set: functional. The following applies: time 22 day. In a few lines:
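Female SPF BALB/c mice, 6 per group, aerosol-infected with M. tuberculosis H37Rv to deposit 50-100 bacilli per lung. Compound suspended in 0.5% CMC, given by oral gavage from day 10 post-infection, 5 times per week for 3 weeks; controls got 0.5% CMC. Lungs harvested the day after the last dose, homogenised, diluted in HBSS, plated on 7H11 agar in duplicate, incubated 3 weeks at 37 °C. Result expressed as mean log10 CFU; t-test versus control.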

The nature of data set [4]: Genotoxicity in CHO-WBL cells assessed as chromosome aberration at 20 to 150 ug/ml incubated for 3 hrs followed by compound washout and measured after 17 hrs in absence of S9 fraction by Giemsa staining based. Format: toxicity, cell-based, Cricetulus griseus. The note with it: chinese hamster, dose 20-150 µg/ml. In a few lines:
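CHO-WBL cells in McCoy's 5A with 10% FBS, seeded 20-24 h before treatment. Compound in DMSO, with or without serum-free S-9 mix. Treatment either 3 h, then HBSS wash and 17 h further culture, or 20 h; harvest at 20 h from treatment start. Colcemid 0.1 μg/mL for the final 2 h, hypotonic KCl, methanol:acetic acid fixation, Giemsa stain. 300 metaphases per concentration (150 per duplicate flask) scored.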

Data set [5] can be described thus: Toxicity in female Sprague-Dawley rat assessed as changes in neuropsychic symptoms at 50 to 450 mg/kg/day, po administered for 4 weeks followed by 2 week recovery period measured during last 24 hrs of recovery period. The note with it: in vivo, 672 h, dose 50-450 mg/kg/day. Type of data set: organism-based. In a few lines:
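SD rats, 6-7 weeks old (96 in total), split into vehicle, 50, 150 and 450 mg/kg/day groups of 12 females and 12 males each, given oral doses once daily for 4 weeks, then 2 weeks of recovery. Mortality, body weight, food intake, eyes, urine and neuropsychic signs were observed. Organ and bone marrow histopathology was done on 8 rats per sex per group after the last dose and on the remaining 4 per sex after 14 days of recovery.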

Data set [6] can be described thus: Toxicity in male Sprague-Dawley rat assessed as mortality at 50 to 450 mg/kg/day, po administered for 4 weeks followed by 2 week recovery period. Format: organism-based. The following applies: in vivo, 672 h, dose 50-450 mg/kg/day.
The nature of data set [7]: Toxicity in male Sprague-Dawley rat assessed as ophthalmic changes at 50 to 450 mg/kg/day, po administered for 4 weeks measured within 7 days of post last dose. Format: organism-based. The note with it: in vivo, 672 h, dose 50-450 mg/kg/day.
Data set [8] is described as follows: Toxicity in male Sprague-Dawley rat assessed as histopathological changes in bone marrow at 450 mg/kg/day, po administered for 4 weeks measured post last dose. Type of data set: organism-based. The following applies: in vivo, 672 h.
Data set [9] in a line: Toxicity in male Sprague-Dawley rat assessed as change in platelet count at 50 mg/kg/day, po administered for 4 weeks followed by 2 week recovery period (Rvb =1077 +/- 117 10^9/L). Format: organism-based. The note with it: in vivo, 672 h.
Data set [10] can be described thus: Toxicity in male Sprague-Dawley rat assessed as change in mean corpuscular volume at 50 mg/kg/day, po administered for 4 weeks followed by 2 week recovery period (Rvb =57.5 +/- 2.0 fL). Type of data set: organism-based. The following applies: in vivo, 672 h.
The nature of data set [11]: Toxicity in male Sprague-Dawley rat assessed as change in mean corpuscular hemoglobin at 50 mg/kg/day, po administered for 4 weeks followed by 2 week recovery period (Rvb =18.3 +/- 0.4 pg). Type of data set: organism-based. The note with it: in vivo, 672 h.
A short description of data set [12]: Toxicity in female Sprague-Dawley rat assessed as change in red blood cell count at 150 mg/kg/day, po administered for 4 weeks followed by 2 week recovery period (Rvb =7.32 +/- 0.20 10^12/L). Format: organism-based. The note with it: in vivo, 672 h.
Data set [13] in a line: Toxicity in male Sprague-Dawley rat assessed as change in platelet count at 150 mg/kg/day, po administered for 4 weeks followed by 2 week recovery period (Rvb =1077 +/- 117 10^9/L). Format: organism-based. The note with it: in vivo, 672 h.
A short description of data set [14]: Toxicity in male Sprague-Dawley rat assessed as change in red blood cell count at 450 mg/kg/day, po administered for 4 weeks followed by 2 week recovery period (Rvb =7.86 +/- 0.32 10^12/L). Format: organism-based. The following applies: in vivo, 672 h.
Data set [15] can be described thus: Toxicity in male Sprague-Dawley rat assessed as change in hemoglobin count at 450 mg/kg/day, po administered for 4 weeks followed by 2 week recovery period (Rvb =144 +/- 5 g/L). Format: organism-based. The note with it: in vivo, 672 h.

Consider one compound from ChEMBL document CHEMBL4725282, “Discovery of a Conformationally Constrained Oxazolidinone with Improved Safety and Efficacy Profiles for the Treatment of Multidrug-Resistant Tuberculosis” (J Med Chem, 2020).

As usually defined, the half-life is the time needed for the level to fall by half in the phase considered. Read a high half-life as slow loss. What is called IC50 is the concentration that inhibits the measured activity by half. In general, bioavailability refers to dose-corrected exposure relative to a reference, in per cent. `CC(=O)NC[C@@H]1OC(=O)N2c3cc(F)c(N4CCSCC4)cc3OC[C@@H]12`: the half-life at 2 µM in data set [1] is above 8.33 h. Besides, the IC50 against Cytochrome P450 1A2 is above 50 µM. In [2], this compound had a bioavailability of 55.9%. Besides, the Activity in data set [3] is on record as 1.954 log10CFU; in data set [4] it was “Non-Toxic”; in [5], “Non-Toxic”; in [6], “Non-Toxic”; in data set [7] it was “Non-Toxic”; in [8], “Non-Toxic”. Further, the Activity is recorded as 955 10^9/L in [9]; 59.7 fL in data set [10]; 18.7 pg in [11]; 6.61 10^12/L in data set [12]; 998 10^9/L in data set [13]; 7.46 10^12/L in [14]. For the same compound, the Activity in [15] worked out at 139 g/L.
